Source: PubChem BioAssay
HCT116 PTEN-null: PTEN-deleted cell growth suppression. HCT116 PTEN-null viability, CellTiter-Glo, 60 h; hits give low values. viability, % at 10 µM. actives 1.2% (n = 140,000);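 active = viability at or below a set limit, 4 SD under the median of all tested compounds, cut at about 3.7% in these data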;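 note: PTEN knockout HCT116 line with beta catenin targeted HCT116 as companion control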
bCat KO growth: beta-catenin-lacking colon tumor cell growth suppression | HCT116 beta-catenin knockout viability, CellTiter-Glo, 60 h; hits give low values | viability, % at 10 µM | actives 1.5% (n = 140,000);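 active = viability at or under a set limit, the compound median less 4 SD, cut at about 6% in these data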;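 note: 0% = Hyamine 1622 control at 20 µM and 100% = untreated cell control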
H69AR inhibit: blocks growth of human H69AR lung tumor cells; H69AR lung tumor viability, ATP luminescence, 72 h; hits give low values; viability, % at 10 µM; actives 6% (n = 85,000);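 active = viability at or below 40%; inactive = viability above 40%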;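 note: multidrug resistant small cell line overexpressing MRP-1 efflux transporter; 100% = mean luminescence of untreated control wells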
Fibroblast inh: blocks proliferation of human lung fibroblasts; LL 47 human lung fibroblast viability, ATP luminescence; hits give low values; viability, % at 10 µM; actives 1.1% (n = 85,000);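 active = viability at or below 50% in the single dose screen; inactive = viability above 50%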;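 note: compound exposure lasted 72 h before the ATP readout; 100% = median luminescence of untreated cell-only wells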
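Signal: luminescent ATP detection, CellTiter-Glo; assay system: LL 47 human lung fibroblasts; input: 1,150 cells/well; incubation: overnight cell rest, 72 h compound treatment at 37 °C; measure: % viability versus median cells-only luminescence; medium: IMEM growth medium with 15% fetal bovine serum; dosing: compound addition at 0.1% DMSO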
HUVEC prolif 384: inhibitors of human endothelial cell proliferation; HUVEC proliferation, CellTiter-Glo luminescence, 72 h; hits give low values; AID 648; actives 1.1% (n = 86,000); viability, % at 10 µM (by protocol);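 active = viability at or below 30%; inactive = viability above 30%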;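 note: 100% = median luminescence of DMSO-only cell control wells on each plate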
An asterisk follows results filed as active; x = not tested or not shown. The sample as a whole holds a higher share of hits than the screen did.

SMILES | HCT116 PTEN-null | bCat KO growth | H69AR inhibit | Fibroblast inh | HUVEC prolif 384
CC1(C)C=C(c2ccc(C=O)s2)CC(C)(C)N1C=O | 94 | 86 | x | x | x
CN(Cc1ccc(O)cc1)C1CCCCC1 | 97 | 85 | 30* | x | 101
C=C(C)COc1ccc(-c2[nH]ncc2-c2ccc(OC)c(OC)c2)c(O)c1 | 12 | 13 | x | 46* | 45
O=C(/C=C/c1ccccc1F)c1ccoc1 | 8 | 5.3* | x | x | x
CCCNC(=S)N1CCN(CC)CC1 | 98 | 100 | x | x | x
CCCn1nc(C(=O)N2CC(=O)Nc3ccccc32)c2ccccc2c1=O | 27 | 31 | 25* | 63 | 55
C=CCNc1nc(-c2ccccn2)nnc1-c1ccccc1 | 15 | 14 | 40 | 14* | 12*
Cc1cc(=O)[nH]c(SCC(=O)C23CC4CC(CC(C4)C2)C3)c1C#N | 85 | 88 | 18* | 101 | 77
COc1ccc(-c2nn(-c3ccccc3)cc2C(=O)n2nnc3ccccc32)cc1 | 83 | 74 | 23* | 99 | 77
COc1ccccc1CCC(=O)Nc1nc2ccccc2[nH]1 | 8 | 7 | 21* | 91 | 90
CC(C(=O)Nc1sc2c(c1C(=O)NCC1CCCO1)CCC2)N1C(=O)c2ccccc2C1=O (centres undefined) | 116 | 100 | x | x | x
COc1ccc(CCNC(=O)CCC(=O)Nc2nnc(C(C)C)s2)cc1OC | 99 | 90 | x | x | x
Nc1nc2ccccc2n1/N=C/c1ccc([N+](=O)[O-])s1 | 2.6* | 3.5* | x | x | x
COc1ccc(OCc2nc(N)nc(Nc3ccccc3OC)n2)cc1 | 86 | 76 | 2.2* | 77 | 95
CCN=C(NC#N)SCc1c(F)cccc1Cl | 87 | 98 | x | x | x
Cc1ccc(C(=O)C[n+]2cc(-c3ccc(C)cc3)n3c2CCCCC3)cc1 | 5 | 3.5* | x | x | x
Cc1cccc(Nc2nc(-c3cccs3)cs2)n1 | 52 | 51 | 62 | 89 | 80
COc1cccc2sc(Nc3nc(-c4cc5ccccc5oc4=O)cs3)nc12 | 102 | 92 | x | x | x
Nc1nc2ccccc2n1C(=O)CCc1ccccc1 | 68 | 71 | 26* | 85 | 85
COc1ccc(OC2C(=O)N(Cc3ccc(F)cc3)C2c2cc(OC)c(OC)c(OC)c2)cc1 (centres undefined) | 83 | 90 | x | x | x
Cc1ccc(NC2=C(Cl)C(=O)OC2OC(=O)c2ccco2)c(C)c1 (centres undefined) | 57 | 53 | 51 | 94 | 81
Cc1cc(C)c2nc(NNC(=O)c3ccc(S(=O)(=O)N4CCCC(C)C4)cc3)sc2c1 (centres undefined) | 7 | 4.0* | x | x | x
CC(C)CC(=O)/C=C/n1c(=S)oc2ccccc21 | 2.4* | 3.8* | x | x | x
Cc1ccc(C(=O)/C=C\C(=O)c2ccc(C)cc2)cc1 | 1.8* | 1.7* | x | x | x
COc1ccc(-c2oc3ncnc(NCCN4CCOCC4)c3c2-c2ccc(OC)cc2)cc1 | 18 | 24 | 18* | 77 | 71
SMILES | HCT116 PTEN-null | bCat KO growth | H69AR inhibit | Fibroblast inh | HUVEC prolif 384
CCN(CC)CCNC(=O)c1nn(-c2ccc(C)cc2)c(=O)c2c1c1ccccc1n2C | 6 | 7 | 64 | 54 | 20*
Cc1ccc(CN2CCN(/N=C/c3cc(Br)cc(Br)c3O)CC2)c(C)c1 | 93 | 86 | x | x | x
Cc1ccc(S(=O)(=O)Cc2ccc(C(=O)N3CCCC3)o2)cc1 | 103 | 94 | 90 | 98 | 97
C/C(=N\NC(=O)CNc1cccc(C)c1)c1ccc(Br)s1 | 88 | 79 | x | x | x
O=C1c2cccc3cccc(c23)C(=O)N1CCN1CCN(CC(O)COc2ccc3ccccc3c2)CC1 (centres undefined) | 1.2* | 1.5* | x | x | x
Cc1ccc(C)c(S(=O)(=O)Nc2ccc3scnc3c2)c1 | 31 | 30 | 17* | x | 63
COCCNC(=O)C1CC(c2cccc(OC)c2)=NO1 (centres undefined) | 101 | 85 | 92 | 97 | 99
COc1ccccc1S(=O)(=O)Cc1ccc(C(=O)NC(C)c2ccc3c(c2)OCCO3)o1 (centres undefined) | 98 | 95 | 100 | 96 | 85
Cn1c(=O)cc(SCC(=O)NCc2ccco2)c2ccccc21 | 98 | 90 | 108 | 88 | 90
NNc1ncnc2c1cnn2-c1ccccc1 | 77 | 76 | 20* | 91 | 73
O=C1c2[nH]nc(-c3ccccc3O)c2C(c2cccc(O)c2)N1Cc1ccco1 (centres undefined) | 74 | 93 | 38* | 89 | 82
C/C(O)=C(\C#N)c1nc2ccccc2[nH]1 | 69 | 73 | x | x | x
